Screens as filed in PubChem BioAssay.
Compounds with a hit are over-represented: about 6.6% of the library has one in this group of screens.
PostGolgi ctrl: inhibits growth of the yeast control strain. efflux-deficient yeast background strain, growth absorbance A615, 16 h. actives 5% (n = 98,000). inhibition, % at 10 µM
HER2 expr 66K: lowers expression of human Her2 kinase; actives 0.69% (n = 65,000); HER2 level % of control, % at 10 µM; P04626; SKBR-3 HER2 protein level, AlphaScreen, 18-24 h; active compounds read low;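 active = HER2 level under 5% of the carrier-only control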;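 also: lower value means stronger loss of Her2 protein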
tolC growth inh: growth inhibitors of E. coli BW25113 tolC mutant; actives 2.2% (n = 65,000); growth inhibition, % at 10 µM (by protocol); OD615;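 active = growth inhibition at or above a cutoff equal to the mean over every tested compound plus 3 SD, cut at about 60% in these data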;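 also: growth measured after 20 h incubation at 37 °C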
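Assay system: tolC-deleted E. coli BW25113. Medium: kanamycin-containing LB broth (50 µg/mL). Dosing: 10 µM final, single dose. Timing: bacterial growth with compound for 20 h at 37 °C. Detection: A615 absorbance measurement. Read-out basis: growth inhibition in percent.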
Ecoli WT expand: E. coli BW25113 growth inhibition, expanded screen | actives 0.15% (n = 98,000) | OD600 absorbance | growth inhibition, % at 100 µM | AID 710;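 active = growth inhibition above about 50% at one test dose, limit read from the data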;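 also: growth measured after 20 h incubation at 37 °C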
PostGolgi yeast: growth inhibition of a yeast mutant, post-Golgi transport screen; post-Golgi transport phenotypic cell assay; inhibition, % at 10 µM; actives 0.9% (n = 98,000);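 also: yeast cells grown in 1536-well plates; yeast grown about 18 h at 30C before absorbance read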
Each line names hits and unclear results; the compound was inactive in the other large screens. Rule as the data show it, unless noted: active = inhibition above about 30%; inactive = the rest.

CC(=O)NCCn1c(SCc2ccc(C)cc2C)nc2ccccc2c1=O	PostGolgi ctrl 33 (no result: HER2 expr 66K, tolC growth inh)
C=CCn1c(-c2ccc(OC)cc2)nc2ccccc21	none
O=C(NCc1ccccc1)NS(=O)(=O)c1ccccc1Cl	PostGolgi yeast 30
O=C(CN1CCN(c2ccccn2)CC1)N(c1ccccc1)c1ccc2ccccc2c1	PostGolgi ctrl 65.8
Cc1ccc2c(c1)N(C(C)C(=O)NCCc1ccccc1)C(=O)CO2 (configuration not stated)	none
O=c1oc(-c2cccnc2)nc2ccccc12	none
COC(=O)c1ccccc1NC(=O)C1CC(=O)N(C2CCCCC2)C1 (configuration not stated)	none
O=S(=O)(CCSc1nc2ccccc2s1)c1nc2ccccc2s1	PostGolgi ctrl 90 (no result: HER2 expr 66K, tolC growth inh)
O=C(CN1CCOCC1)N(c1ccccc1)c1ccc2ccccc2c1	none (no result: tolC growth inh)
N#Cc1c(C(F)(F)F)cc(-c2ccccc2)nc1SCc1nc(N)nc(N2CCOCC2)n1	PostGolgi ctrl 44.9
c1ccc(-c2nc3c4ccccc4nc(N4CCN(c5ccccn5)CC4)n3n2)cc1	none (no result: PostGolgi ctrl, Ecoli WT expand, PostGolgi yeast)
O=C(Cc1ccccc1)N/N=C/c1ccc(OCC(=O)Nc2ccccc2)cc1	none (no result: HER2 expr 66K, tolC growth inh)
Cc1ccc(-n2cc3c(=O)n(C)c(=O)n(C)c3c2)cc1C	none
CCSc1nnc(NC(=O)c2cnccn2)s1	none (no result: PostGolgi ctrl, Ecoli WT expand, PostGolgi yeast)
Cc1cccc(Cn2c(N3CCCCC3C)nc3c2c(=O)[nH]c(=O)n3C)c1 (configuration not stated)	PostGolgi ctrl 30.8
OC1CCN(c2c3c(nc4cc(-c5ccc(F)cc5)nn24)CCC3)CC1	PostGolgi ctrl 48.9 (no result: HER2 expr 66K, tolC growth inh)
CCOC(=O)c1c(C)oc2cc(Br)c(O)c(Br)c12	PostGolgi ctrl 51.9
CC1CCCC(C)N1C(=O)Cn1c(=O)sc2ccccc21 (configuration not stated)	none
CCC(Sc1nnnn1-c1ccccc1)C(=O)Nc1nc2ccccc2s1 (configuration not stated)	PostGolgi ctrl 44, tolC growth inh 74
Cc1cc(NS(=O)(=O)N(C)C)ccc1C(C)C	none (no result: HER2 expr 66K, tolC growth inh)
O=C(O)c1ccc2c3c(ncnc13)-c1ccccc1C2=O	HER2 expr 66K -16
Cc1cc(NC(=O)COC(=O)C(Nc2ccc(C(F)(F)F)cc2Cl)C(C)C)no1 (configuration not stated)	PostGolgi ctrl 59, tolC growth inh 91
COc1cc(/C=N/NC(=Nc2ccc(C)cc2)c2nc3ccccc3s2)ccc1O	PostGolgi ctrl 55.0 (no result: HER2 expr 66K, tolC growth inh)
Cc1nc2ccccc2cc1OCc1ccccc1	none (no result: HER2 expr 66K, tolC growth inh)
O=C(c1csc2ccccc12)N1CCN(c2ccc(Cl)c(Cl)c2)CC1	PostGolgi ctrl 36 (no result: HER2 expr 66K, tolC growth inh)
CCn1c(=O)cc(SCC(=O)Nc2cccnc2)c2ccccc21	none
COC(=O)c1sccc1NC(=O)c1cc2c(s1)CCCC2	tolC growth inh 61
O=C(NCc1ccccc1)NC1CCCCC1	none
Cc1[nH]c2ccccc2c1C(=O)COC(=O)C1CCC(=O)N1 (configuration not stated)	HER2 expr 66K -20.6
Cc1ccc(S(=O)(=O)Nc2nc3ccccc3nc2NCc2ccco2)cc1	none
Cc1ccc2nc(NCc3ccco3)c(C=NCc3ccco3)c(=O)n2c1	none
CN(C)CCCNc1oc(-c2cccc(Cl)c2)nc1C#N	none
Nc1nonc1C(=O)NCCNCc1ccccc1OCc1ccccc1F	PostGolgi ctrl 31.3
COc1ccc(C(=O)Nc2cc(C(F)(F)F)ccc2Cl)cc1OC	none (no result: HER2 expr 66K, tolC growth inh)
CCn1c(SC(C)C(=O)OC)nnc1-c1c[nH]c2ccccc12 (configuration not stated)	none
Cn1c(=O)c2c(nc(NCc3ccco3)n2CC(O)COc2ccccc2)n(C)c1=O (configuration not stated)	PostGolgi ctrl 40
N#CC1=C(N)NC(SCc2ccc(Cl)cc2)=C(C#N)C12CCCCC2	PostGolgi yeast 48
COC(=O)Nc1ccc(S(=O)(=O)N(CCO)CC(F)(F)C(F)F)cc1	HER2 expr 66K -18.8
CCc1nnc(NC=C2C(=O)OC(C)(C)OC2=O)s1	none
COc1ccc(/C=N/NC(=O)c2ccc3ccccc3c2)cc1OS(=O)(=O)c1ccc(NC(C)=O)cc1	none (no result: HER2 expr 66K, tolC growth inh)
COc1ccc(Br)cc1C1N2CC3(C)CN1CC(C)(C2)C3=O (configuration not stated)	PostGolgi ctrl 39 (no result: HER2 expr 66K, tolC growth inh)
CCCn1c(CN2CCCCC2C)nc2c1c(=O)n(C)c(=O)n2C (configuration not stated)	PostGolgi ctrl 37
Cc1cc(C)nc(/N=C(/NC(=O)Nc2cccc(Cl)c2)Nc2ccccc2)n1	none (no result: HER2 expr 66K, tolC growth inh)
CCCc1cc(-c2[nH]ncc2-c2ccc(C(=O)OCC)o2)c(O)cc1O	none
Clc1cccc(-c2nc(NCc3cccnc3)c3ccccc3n2)c1	PostGolgi ctrl 71.6 (no result: HER2 expr 66K, tolC growth inh)
Cc1cccc(C)c1NC(=O)C(=O)NCc1ccccn1	none (no result: HER2 expr 66K, tolC growth inh)
COc1ccc(C2CC(=O)C(C=NCCO)=C(O)C2)cc1OC (configuration not stated)	HER2 expr 66K -27.9
